Screens deposited in PubChem by several laboratories.
In the library only some 3.2% were active in any assay of this set; here they are far more common.
FAK blocker: inhibitors of human focal adhesion kinase; Q05397; biochemical FAK kinase activity assay; inhibition, %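 (tested at 7 µM)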; 97,000 tested, 0.84% active; in the data active = inhibition above about 19%;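 note: 0% = DMSO and 100% = reference compound high control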
Plk1 PBD FP: blocks phosphopeptide binding to human Plk1 polo box domain. Plk1 PBD phosphopeptide binding, fluorescence polarization. inhibition, %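 (tested at about 20 µM)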. P53350. 97,000 tested, 0.13% active; in the data active = inhibition above about 34%, passing the limit was not always enough
PLK1 inh: PLK1 (human) kinase inhibition | P53350 | inhibition, % at 10 µM | 97,000 tested, 0.53% active | recombinant PLK1 kinase, TR-FRET peptide phosphorylation | AID 619;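 active = inhibition of 50% or more in the single-concentration screen; inactive = inhibition below 50%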;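 note: 0% = DMSO max control and 100% = H-89 dihydrochloride min control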
DAT uptake mod: changed human dopamine transporter uptake under cocaine IC80 | LLC-PK1 hDAT cells, [14C]-dopamine uptake with cocaine IC80; actives deviate in either direction | 110,000 tested, 1.3% active | AID 449768 | Q01959 | B-score at 10 µM;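 active = Z score or B-score, a plate-position-corrected score, falls beyond the plate's 99.7% confidence bounds, in either direction; inactive = both scores lie inside the 99.7% bounds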;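 note: scored against the spread of the other compound wells on the same plate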
EphB4 antag: blocks human EphB4 binding to ephrin-B2; P54760; EphB4 LBD / TNYL-RAW-Alexa532 peptide, fluorescence polarization; inhibition, % at 7 µM; 97,000 tested, 0.15% active;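 active = inhibition above the screen-wide mean inhibition plus 3 SD, cut at about 15% in these data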;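 note: 0% = DMSO wells and 100% = excess unlabeled TNYL-RAW peptide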
HIV Rev-RRE inh: HIV Rev-RRE protein-RNA interaction inhibition | inhibition, % at 8 µM | P05866 | Rev peptide-RRE RNA binding, FRET | 97,000 tested, 0.79% active;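 active = inhibition above the screen-wide mean plus 3 SD, cut at about 35% in these data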;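 note: 0% = median DMSO wells and 100% = median Neomycin B control wells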
Target sequence (P05866 whole entry, looked up): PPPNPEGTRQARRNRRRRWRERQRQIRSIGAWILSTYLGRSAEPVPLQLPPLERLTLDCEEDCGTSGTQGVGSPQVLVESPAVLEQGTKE
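Material: labelled RRE RNA duplex and labelled Rev peptide / Buffer or medium: HEPES pH 7.5 salt buffer with EDTA / Compound dosing: single point, 8 µM final nominal compound concentration / Benchmarks: DMSO low control, neomycin B high control / Timing: 5 min preincubation and 15 min binding, 25 °C / Technique: FRET fluorescence readout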
* = called active by the depositor; . = no result shown; [ ] = dose if it differs, or a comment.

SMILES	FAK blocker	Plk1 PBD FP	PLK1 inh	DAT uptake mod	EphB4 antag	HIV Rev-RRE inh
Clc1ccc(-c2nnnn2-c2ccc(Cl)c(Cl)c2)cc1Cl	0	15	-11	0.98	0	13
COc1ccc(N(CC(=O)NC2CCCC2)C(=O)Cn2nnc(-c3ccc(C)cc3)n2)cc1	4	-8	-21	2.5*	1	7
COc1cccc(NC(=O)C2CCCN(S(=O)(=O)c3cccc4nsnc34)C2)c1 (stereo unspecified)	-2	12	-13	0.49	2	13
Cc1ccc(SC[C@H](c2ccccc2)N2CCN(CC(C)C)CCC2=O)cc1	.	.	.	0.74	.	.
CN(C)S(=O)(=O)N1CCN(C(=O)c2ccccc2)CC1	-1	12	9	-4.5*	6	2
Cc1cccc(-c2c3c(=O)n(C)c(=O)n(C)c3c3nnc4ccccc4n23)c1	3	0	0	.	5	49*
O=C(NC1(C(F)(F)F)NC(=O)N(c2ccc(F)c(Cl)c2)C1=O)c1ccncc1 (stereo unspecified)	-1	-4	-11	-3*	7	1
COc1ccc2cc(C(c3nnnn3Cc3ccc(F)cc3)N3CCCCCC3)c(=O)[nH]c2c1 (stereo unspecified)	2	36	3	0.79	-8	11
Cn1nc(SCC(=O)O)sc1=S	4	-3	-7	-0.14	-2	140*[fluorescence artefact?]
O=C(Nc1ccc2c(c1)OCO2)C1CC(c2ccc(F)cc2)=NO1 (stereo unspecified)	-2	-10	-8	0.04	20*	6
Cc1cc(C(C#N)c2ccccc2)n2ncnc2n1 (stereo unspecified)	2	-6	53*	-0.78	-7	-1
O=C(OCc1ccc(Cl)cc1Cl)c1cccnc1Cl	1	12	-3	-8.6*	-1	13
Cc1ccc(S(=O)(=O)c2c(N)n(Cc3ccco3)c3nc4ccccc4nc23)cc1C	-1	14	-6	1.9	2	26
CCn1c(SCC(=O)Nc2nccs2)nnc1-c1ccc(C)cc1	-2	-10	16	0.25	-10	3
CCOC(=O)c1ccc(NC(=S)NCC(O)c2ccccc2)cc1 (stereo unspecified)	-7	-16	-2	.	17*	-5
CC(C)Cc1cc(C(=O)Nc2cc(C(F)(F)F)ccc2Cl)no1	0	-18	-3	-1.6	9	26
CC(=O)c1cc(NC(=O)c2ccc(C)cc2)c(=O)oc1/C=C/N(C)C	-4	-106	-14	-0.13	0	122*[fluorescence artefact?]
CCn1cc(C(=O)N2CCCCC2)c(=O)c2cc(S(=O)(=O)N3CCC(C)CC3)ccc21	-1	-5	50*	-0.79	3	5
CCOC(=O)c1sc2nc(C)c3c(c2c1N)CC(C)(C)OC3	15	-9	-17	-0.37	15*	11
CN1C=CC2=C(C#N)C(N)C(C#N)(C#N)C(c3ccccc3)C2C1 (stereo unspecified)	3	-14	4	-1	1	64*
CC(C)C(=O)Nc1cccc(-c2cnc3ccccc3n2)c1	4	8	2	2.7*	-2	7
O=C(CSc1nc(-c2ccco2)cc(C(F)(F)F)n1)Nc1ccc2c(c1)CCC2	-1	1	-13	0.77	-6	8
CCN(CC)C(=O)CC(c1ccc(N(C)C)cc1)c1c(OC)cc(OC)c2ccc(=O)oc12 (stereo unspecified)	.	.	.	0.95	.	.
CC(C)C(NS(=O)(=O)c1cccs1)C(=O)N1CCc2ccccc2C1 (stereo unspecified)	-1	3	-7	0.45	-7	0
O=C(Nc1ccccc1Cl)c1ccc(S(=O)(=O)N2CCOCC2)cc1	-2	-7	68*	-0.32	4	1
SMILES	FAK blocker	Plk1 PBD FP	PLK1 inh	DAT uptake mod	EphB4 antag	HIV Rev-RRE inh
CCOc1cc(CNn2nnnc2N)cc(Cl)c1OCC(=O)NC(C)(C)C	2	28	-6	0.7	4	11
COc1ccc(-c2cc(=O)oc3c(C)c(O)c(CN(C)C)cc23)cc1	2	-12	-12	0.37	7	39*
CN(C)c1ccc(/C=C2\C(=O)N(c3ccc([N+](=O)[O-])cc3)N=C2N2CCOCC2)cc1	20*	9	-7	.	5	5
COc1ccc(-c2nnc(SCC(=O)N3CCc4ccccc4C3)o2)cc1	-1	25	-18	3.2*	-1	5
Cc1ccc(Cn2nc(C)c3cc(C(=O)OCC(N)=O)sc32)cc1	4	-6	0	-1.7	-3	1
CCC1(C)Cc2c(C#N)c(N)sc(=S)c2CO1 (stereo unspecified)	-3	-19	-4	0.86	-5	14
Cc1nnc(NC(=O)CSc2nccn2C)s1	1	-3	-5	-0.4	71*	8
CCOC(=O)C[C@H]1c2ccccc2S(=O)(=O)N1Cc1cccc(C(F)(F)F)c1	.	.	.	-0.29	.	.
N#CC1=C(N)C(C#N)(C#N)C(c2cccnc2)C2CN(C(=O)OCc3ccccc3)CC=C12 (stereo unspecified)	-1	2	-2	3.9*	-6	16
CC(Sc1nnnn1C)C(=O)Nc1ccc(N2CCOCC2)cc1 (stereo unspecified)	.	.	.	-7.8*	.	.
CC1(C)CC(=O)c2c(O)cc(OCc3ccc([N+](=O)[O-])cc3)cc2O1	3	14	-9	.	2	1
Cc1cc(C)c(OCC(=O)Nc2nnn(C)n2)c(Br)c1	-2	14	-4	-1.1	-1	0
COc1cc(CNCc2ccccn2)ccc1OCc1ccc(Cl)cc1Cl	9	-7	-3	1.8	6	9
Cc1ccc(C(=O)NCCn2cc(SCC(=O)Nc3nnc(C)s3)c3ccccc32)cc1	3	7	62*	1.1	5	9
CC(C)N=C(NC#N)SCc1ccccc1F	-5	11	-16	-8.5*	-4	7
COc1ccccc1/C=c1\sc2nc(-c3ccco3)nn2c1=O	8	13	-2	0.88	-5	-3
COc1ccccc1/C=C/C(=O)c1c2c(c(C)[nH]c1=O)CCCC2	-10	-14	-3	1.4	-2	8
Cn1c(C(=O)N2CCN(c3ccc(Cl)cc3)CC2)cc2c(=O)[nH]c3ccccc3c21	-2	16	52*	0.76	3	1
Cc1oc(C)c2c(=O)ccc3c(c12)OC(N)=C(C#N)C3c1ccccc1 (stereo unspecified)	6	-151	-4	0.018	0	60*
CCc1nc(NCc2ccco2)c2oc3ccccc3c2n1	23*	33	0	0.43	-7	6
O=C(COC(=O)c1cccnc1)c1ccc(Cl)cc1	-6	16	-2	-0.66	-2	-1
CCn1c(Cc2cccc3ccccc23)nnc1SCC(=O)Nc1nccs1	0	-6	65*	0.35	2	1
